Assay results published in ChEMBL document CHEMBL1123201, “7-(Trifluoromethyl)-4-aminoquinoline hypotensives: novel peripheral sympatholytics” (J Med Chem, 1986).
Values joined by “and” are separate entries in the source; they are usually repeats but may differ in a detail not shown here. Identical values can stand only once. Active and inactive are the calls of the source. The calls are words filed in the database; no cut-off is given here.

Columns and labels:
Rattus norvegicus [1] = test: Hypotensive activity in conscious rat 4 hr after 5 mg/kg p.o. administration.; format: functional; settings: route oral
Outline: (§1)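 Restrained (towel-wrapped, to raise sympathetic tone) conscious female Sprague-Dawley rats with chronic indwelling aortic cannulas exteriorized at the nape; blood pressure recorded directly by transducer before and 4 and 24 h after oral dosing. Compound suspended in carboxymethylcellulose vehicle, 10 mL/kg; doses 50 to 0.05 mg/kg. Two rats averaged per time point; average change ≥5 mmHg taken as significant (p < 0.05).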

Rattus norvegicus [2] = test: Compound was tested for hypotensive activity by measuring the average change in mean arterial blood pressure in mmHg after 24 hr at 0.5 mg/Kg oral dosing of a conscious rat; format: functional, Artery; outline: as §1
Rattus norvegicus [3] = test: Hypotensive activity in conscious rat 24 hr after 5 mg/kg p.o. administration.; format: functional; settings: route oral; outline: as §1
Rattus norvegicus [4] = test: Compound was tested for hypotensive activity by measuring the average change in mean arterial blood pressure in mmHg after 4 hr at 0.5 mg/Kg oral dosing of a conscious rat; format: functional, Artery; outline: as §1
Mus musculus [5] = species: Mus musculus; test: Lowest dose of compound associated with unacceptable clinical signs.; format: functional
Mus musculus [6] = species: Mus musculus; test: Lowest dose of compound associated with clinical signs.; format: functional
[7] = Acute toxicity was determined in mice; format: organism-based; settings: mouse, in vivo
Rattus norvegicus [8] = test: Compound was tested for hypotensive activity by measuring the average change in mean arterial blood pressure in mmHg after 4 hr at 50 mg/Kg oral dosing of a conscious rat; format: functional, Artery; outline: as §1
Rattus norvegicus [9] = test: Compound was tested for hypotensive activity by measuring the average change in mean arterial blood pressure in mmHg after 24 hr at 50 mg/Kg oral dosing of a conscious rat; format: functional, Artery; outline: as §1
Rattus norvegicus [10] = test: Compound was tested for hypotensive activity by measuring the average change in mean arterial blood pressure in mmHg after 4 hr at 0.1 mg/Kg oral dosing of a conscious rat; format: functional, Artery; outline: as §1
Rattus norvegicus [11] = test: Compound was tested for hypotensive activity by measuring the average change in mean arterial blood pressure in mmHg after 24 hr at 0.1 mg/Kg oral dosing of a conscious rat; format: functional, Artery; outline: as §1
Rattus norvegicus [12] = test: Compound was tested for hypotensive activity by measuring the average change in mean arterial blood pressure in mmHg after 24 hr at 0.15 mg/Kg oral dosing of a conscious rat; format: functional, Artery; outline: as §1
Rattus norvegicus [13] = test: Compound was tested for hypotensive activity by measuring the average change in mean arterial blood pressure in mmHg after 24 hr at 15 mg/Kg oral dosing of a conscious rat; format: functional, Artery; outline: as §1
Rattus norvegicus [14] = test: Compound was tested for hypotensive activity by measuring the average change in mean arterial blood pressure in mmHg after 4 hr at 15 mg/Kg oral dosing of a conscious rat; format: functional, Artery; outline: as §1
Rattus norvegicus [15] = test: Compound was tested for hypotensive activity by measuring the average change in mean arterial blood pressure in mmHg after 24 hr at 1.5 mg/Kg oral dosing of a conscious rat; format: functional, Artery; outline: as §1
Rattus norvegicus [16] = test: Compound was tested for hypotensive activity by measuring the average change in mean arterial blood pressure in mmHg after 4 hr at 1.5 mg/Kg oral dosing of a conscious rat; format: functional, Artery; outline: as §1
Rattus norvegicus [17] = test: Compound was tested for hypotensive activity by measuring the average change in mean arterial blood pressure in mmHg after 4 hr at 0.05 mg/Kg oral dosing of a conscious rat; format: functional, Artery; outline: as §1
Rattus norvegicus [18] = test: Compound was tested for hypotensive activity by measuring the average change in mean arterial blood pressure in mmHg after 24 hr at 0.05 mg/Kg oral dosing of a conscious rat; format: functional, Artery; outline: as §1
Rattus norvegicus [19] = test: Compound was tested for hypotensive activity by measuring the average change in mean arterial blood pressure in mmHg after 4 hr at 0.15 mg/Kg oral dosing of a conscious rat; format: functional, Artery; outline: as §1
Rattus norvegicus [20] = test: Compound was tested for hypotensive activity by measuring the average change in mean arterial blood pressure in mmHg after 24 hr at 1 mg/Kg oral dosing of a conscious rat; format: functional, Artery; outline: as §1
Rattus norvegicus [21] = test: Compound was tested for hypotensive activity by measuring the average change in mean arterial blood pressure in mmHg after 4 hr at 1 mg/Kg oral dosing of a conscious rat; format: functional, Artery; outline: as §1
Rattus norvegicus [22] = test: Compound was tested for hypotensive activity by measuring the average change in mean arterial blood pressure in mmHg after 24 hr at 150 mg/Kg oral dosing of a conscious rat; format: functional, Artery
Rattus norvegicus [23] = test: Compound was tested for hypotensive activity by measuring the average change in mean arterial blood pressure in mmHg after 4 hr at 150 mg/Kg oral dosing of a conscious rat; format: functional, Artery
Rattus norvegicus [24] = test: Compound was tested for hypotensive activity by measuring the average change in mean arterial blood pressure in mmHg at 3 mg/Kg oral dosing of a conscious rat; IA is Inactive; format: functional, organism-based; settings: Artery; outline: as §1
Mus musculus [25] = species: Mus musculus; test: Lowest dose of compound associated with clinical signs; format: functional
Rattus norvegicus [26] = test: Compound was tested for hypotensive activity by measuring the average change in mean arterial blood pressure in mmHg at 4 hr after at 50 mg/Kg oral dosing of a conscious rat; format: functional, Artery; outline: as §1
Rattus norvegicus [27] = test: Compound was tested for hypotensive activity by measuring the average change in mean arterial blood pressure in mmHg 24 hr after at 50 mg/Kg oral dosing of a conscious rat; format: functional, Artery; outline: as §1
Rattus norvegicus [28] = test: Compound was tested for hypotensive activity by measuring the average change in mean arterial blood pressure in mmHg after 4 hr at 10 mg/Kg oral dosing of a conscious rat; format: functional, Artery; outline: as §1
Rattus norvegicus [29] = test: Compound was tested for hypotensive activity by measuring the average change in mean arterial blood pressure in mmHg after 24 hr at 10 mg/Kg oral dosing of a conscious rat; format: functional, Artery; outline: as §1
Mus musculus [30] = species: Mus musculus; test: Lowest dose of compound associated with clinical signs; NA is Not Acceptable.; format: functional, organism-based

| Structure (SMILES) | Activity (Rattus norvegicus [1]) [mmHg] | Activity (Rattus norvegicus [2]) [mmHg] | Activity (Rattus norvegicus [3]) [mmHg] | Activity (Rattus norvegicus [4]) [mmHg] | Dose (Mus musculus [5]) [mg/kg] | LD50 [7] [mg/kg] | Activity (Rattus norvegicus [8]) [mmHg] | Activity (Rattus norvegicus [9]) [mmHg] | further results |
| --- | --- | --- | --- | --- | --- | --- | --- | --- | --- |
| CN(C)S(=O)(=O)N1CCN(C(=O)c2ccc(Nc3ccnc4cc(C(F)(F)F)ccc34)cc2)CC1 | -18 | -2 | -6 | -6 | >3160 | > 3160 | – | – | Dose (Mus musculus [6]): 100 mg/kg |
| COc1ccc(S(=O)(=O)N2CCN(C(=O)c3ccc(Nc4ccnc5cc(C(F)(F)F)ccc45)cc3)CC2)cc1 | -6 | – | -3 | – | – | – | – | – | – |
| COc1ccc(N2CCN(C(=O)c3ccc(Nc4ccnc5cc(C(F)(F)F)ccc45)cc3)CC2)cc1 | – | – | – | – | – | – | -19 | -18 | – |
| O=C(c1ccc(Nc2ccnc3cc(C(F)(F)F)ccc23)cc1)N1CC=C(c2ccc(Cl)cc2)CC1 | -7 | – | -16 | – | 316 | 1000 | – | – | Activity (Rattus norvegicus [10]): -3 mmHg; Dose (Mus musculus [6]): <100 mg/kg; Activity (Rattus norvegicus [11]): -11 mmHg |
| Cc1ccccc1N1CCN(S(=O)(=O)c2ccc(Nc3ccnc4cc(C(F)(F)F)ccc34)cc2)CC1 | -10 | 0 | -13 | -1 | – | – | – | – | – |
| O=C(c1ccc(Nc2ccnc3cc(C(F)(F)F)ccc23)cc1)N1CCN(S(=O)(=O)c2ccc(F)cc2)CC1 [LOSULAZINE] | – | -15 | – | -10 | >3160 | > 3160 | – | – | Activity (Rattus norvegicus [12]): -14 mmHg; Activity (Rattus norvegicus [13]): -25 mmHg; Activity (Rattus norvegicus [14]): -19 mmHg; Activity (Rattus norvegicus [15]): -21 mmHg; Activity (Rattus norvegicus [16]): -17 mmHg; Activity (Rattus norvegicus [17]): -6 mmHg; Activity (Rattus norvegicus [18]): -2 mmHg; Dose (Mus musculus [6]): 100 mg/kg; Activity (Rattus norvegicus [19]): -12 mmHg |
| Cc1cccc(C2(O)CCN(C(=O)c3ccc(Nc4ccnc5cc(C(F)(F)F)ccc45)cc3)CC2)c1 | -10 | -1 | -4 | -4 | – | – | – | – | – |
| COc1ccc(C2=CCN(C(=O)c3ccc(Nc4ccnc5cc(C(F)(F)F)ccc45)cc3)CC2)cc1 | -6 | – | -2 | – | – | – | – | – | – |
| COc1ccccc1N1CCN(C(=O)c2ccc(Nc3ccnc4cc(C(F)(F)F)ccc34)cc2)CC1 | – | – | – | – | – | – | -13 | -27 | – |
| O=C(c1ccc(Nc2ccnc3cc(C(F)(F)F)ccc23)cc1)N1CCN(c2ccc(F)cc2)CC1 | -11 | – | -10 | – | – | – | – | – | Activity (Rattus norvegicus [20]): 1 mmHg; Activity (Rattus norvegicus [21]): -12 mmHg |
| CS(=O)(=O)c1ccc(N2CCN(C(=O)c3ccc(Nc4ccnc5cc(C(F)(F)F)ccc45)cc3)CC2)cc1 | -10 | -5 | -16 | -7 | 1000 | 3160 | – | – | Dose (Mus musculus [6]): 316 mg/kg |
| COc1ccccc1N1CCN(S(=O)(=O)c2ccc(Nc3ccnc4cc(C(F)(F)F)ccc34)cc2)CC1 | -1 | – | -14 | – | – | – | – | – | – |
| O=C(c1ccc(Nc2ccnc3cc(C(F)(F)F)ccc23)cc1)N1CCN(c2ccccc2)CC1 | – | – | – | – | – | – | 4 | -13 | – |
| Cc1ccc(S(=O)(=O)N2CCN(C(=O)c3ccc(Nc4ccnc5cc(C(F)(F)F)ccc45)cc3)CC2)cc1 | -42 | – | -25 | – | – | – | – | – | – |
| COc1ccc(C2(O)CCN(C(=O)c3ccc(Nc4ccnc5cc(C(F)(F)F)ccc45)cc3)CC2)cc1 | -15 | – | -5 | – | – | – | – | – | – |
| Fc1ccc(N2CCN(Cc3ccc(Nc4ccnc5cc(C(F)(F)F)ccc45)cc3)CC2)cc1 | – | – | – | – | – | – | -4 | -18 | Activity (Rattus norvegicus [1]; 5 mg/kg): -7 mmHg and -9 mmHg |
| CSc1nccc(N2CCN(C(=O)c3ccc(Nc4ccnc5cc(C(F)(F)F)ccc45)cc3)CC2)n1 | -8 | – | -16 | – | – | – | – | – | – |
| Cc1cc(N2CCN(C(=O)c3ccc(Nc4ccnc5cc(C(F)(F)F)ccc45)cc3)CC2)nc(N)n1 | – | – | – | – | – | – | -3 | -4 | – |
| O=C(c1ccc(Nc2ccnc3cc(C(F)(F)F)ccc23)cc1)N1CCN(c2ccccn2)CC1 | -10 | -2 | -13 | 2 | 316 | 1400 | – | – | Dose (Mus musculus [6]): <100 mg/kg |
| O=C(c1ccc(Nc2ccnc3cc(C(F)(F)F)ccc23)cc1)N1CCC(c2ccccc2)CC1 | – | – | – | – | – | – | -4 | -17 | – |
| COc1cc(N2CCN(C(=O)c3ccc(Nc4ccnc5cc(C(F)(F)F)ccc45)cc3)CC2)nc(OC)n1 | -10 | -12 | -24 | -2 | <100 | > 3160 | -13 | -29 | Dose (Mus musculus [6]): <100 mg/kg |
| O=C(c1ccc(Nc2ccnc3cc(C(F)(F)F)ccc23)cc1)N1CCN(S(=O)(=O)c2ccc(Cl)cc2)CC1 | -20 | -15 | -34 | -13 | >3160 | > 3160 | – | – | Dose (Mus musculus [6]): <100 mg/kg |
| O=C(c1ccc(Nc2ccnc3cc(C(F)(F)F)ccc23)cc1)N1CCN(c2[nH]cnc3ncnc2-3)CC1 | – | – | – | – | – | – | -4 | -3 | – |
| COc1ccc(N2CCN(Cc3ccc(Nc4ccnc5cc(C(F)(F)F)ccc45)cc3)CC2)cc1 | – | – | – | – | – | – | 1 | -1 | Activity (Rattus norvegicus [22]): -16 mmHg; Activity (Rattus norvegicus [23]): -5 mmHg |
| O=C(c1ccc(Nc2ccnc3cc(C(F)(F)F)ccc23)cc1)N1CCNCC1 | – | – | – | – | 1000 | 1780 | – | – | Activity (Rattus norvegicus [24]): inactive; Dose (Mus musculus [25]): 100 mg/kg; Activity (Rattus norvegicus [26]): -15 mmHg; Activity (Rattus norvegicus [27]): -22 mmHg; Activity (Rattus norvegicus [28]): -7 mmHg; Activity (Rattus norvegicus [29]): -8 mmHg |
| Cc1cccc(C2=CCN(C(=O)c3ccc(Nc4ccnc5cc(C(F)(F)F)ccc45)cc3)CC2)c1 | -8 | – | -8 | – | – | – | – | – | – |
| O=C(c1ccc(Nc2ccnc3cc(C(F)(F)F)ccc23)cc1)N1CCC(O)(c2ccc(Cl)cc2)CC1 | – | -22 | – | -19 | <100 | 237 | – | – | DOSE (Mus musculus [30]): Not acceptable |
